Test results from ChEMBL document CHEMBL1146809, “(+)-3-[2-(Benzo[b]thiophen-2-yl)-2-oxoethyl]-1-azabicyclo[2.2.2]octane as potent agonists for the alpha7 nicotinic acetylcholine receptor” (Bioorg Med Chem Lett, 2004).

Biological target: T1, Neuronal acetylcholine receptor subunit alpha-7 (Rattus norvegicus, UniProt Q05941)
T1 sequence (Q05941 whole entry): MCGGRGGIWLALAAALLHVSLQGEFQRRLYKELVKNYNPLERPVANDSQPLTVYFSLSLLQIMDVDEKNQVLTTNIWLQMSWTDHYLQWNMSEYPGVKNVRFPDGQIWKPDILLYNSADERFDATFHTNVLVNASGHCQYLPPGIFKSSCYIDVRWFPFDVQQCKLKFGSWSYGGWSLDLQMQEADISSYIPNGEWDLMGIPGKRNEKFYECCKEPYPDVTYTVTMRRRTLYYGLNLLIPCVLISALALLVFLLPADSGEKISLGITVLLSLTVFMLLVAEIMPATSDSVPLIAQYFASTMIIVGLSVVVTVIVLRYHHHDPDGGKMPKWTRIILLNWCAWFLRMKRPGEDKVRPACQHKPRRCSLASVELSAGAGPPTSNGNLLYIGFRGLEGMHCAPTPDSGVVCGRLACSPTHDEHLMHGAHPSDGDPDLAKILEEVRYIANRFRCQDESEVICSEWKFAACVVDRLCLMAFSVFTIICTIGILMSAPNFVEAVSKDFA
Assay: Alpha 7 nicotinic acetylcholine receptor binding activity in PC12 cells
Format: cell-based, PC-12
Work on `c1ccc2sc(CO[C@H]3CN4CCC3CC4)cc2c1` yielded an IC50 of 515 nM.
With `c1ccc2sc(CC3CN4CCC3CC4)cc2c1` (configuration not stated) the IC50 was 110 nM.
Work on `O=C(c1cc2ccccc2s1)C1CN2CCC1CC2` (configuration not stated) yielded an IC50 of 950 nM.
For `c1ccc2sc(CCCC3CN4CCC3CC4)cc2c1` (configuration not stated), the IC50 was 370 nM.
In the case of `c1ccc2sc(CO[C@@H]3CN4CCC3CC4)cc2c1`, the IC50 is reported as 26 nM.
Compound `COc1ccc(Cc2cccnc2-c2cccnc2)c(OC)c1` has an IC50 of 760 nM.
Work on `c1ccc2sc(COC3CN4CCC3CC4)cc2c1` (configuration not stated) yielded an IC50 of 59 nM.
For `c1ccc2sc(CCC3CN4CCC3CC4)cc2c1` (single isomer, unassigned; (+)), the IC50 was 65 nM.
`O=C(CC1CN2CCC1CC2)c1cc2ccccc2s1` (single isomer, unassigned; (+)) gave an IC50 of 130 nM.
`O=C(CC1CN2CCC1CC2)c1cc2ccccc2s1` (single isomer, unassigned; (-)) showed an IC50 of 170 nM.
With `O=C(CC1CN2CCC1CC2)c1cc2ccccc2s1` (stereo in doubt; 15b) the IC50 was 150 nM.
`c1ccc2sc(CCC3CN4CCC3CC4)cc2c1` (stereo in doubt; 16b) gave an IC50 of 23 nM.
`c1ccc2sc(CCC3CN4CCC3CC4)cc2c1` (stereo in doubt; (-)-16b) showed an IC50 of 220 nM.

Tested on: not listed separately
Assay: Cmax wa determined in rat plasma at 30 mg/kg after po administration
Format: ADME, organism-based
Set-up: dose 30 mg/kg, route oral
Method in brief: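 Rats were dosed orally at 30 mg/kg. The read-out was the peak plasma concentration (Cmax), reported in ng/mL.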
Compound `O=C(CC1CN2CCC1CC2)c1cc2ccccc2s1` (stereo in doubt; 15b) has a Cmax of 270 ng/mL.
For `c1ccc2sc(CCC3CN4CCC3CC4)cc2c1` (stereo in doubt; 16b), the Cmax was 450 ng/mL.

Biological target: T1, Neuronal acetylcholine receptor subunit alpha-7
Assay: Binding affinities for the alpha 7 nicotinic acetylcholine receptor was determined in PC12 cells
Format: cell-based, PC-12
Work on `c1ccc2cc(COC3CN4CCC3CC4)ccc2c1` (configuration not stated) yielded an IC50 of 150 nM.
Work on `c1ccc2c(COC3CN4CCC3CC4)cccc2c1` (configuration not stated) yielded an IC50 of 730 nM.
